Data set [1] concerns L1210. Kind of data set: Percentage of spermidine after 48 hr of exposure to the compound (10 uM ) in L1210 cells. In kind it is functional, Mus musculus. The method, boiled down: (§1)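 Log-phase L1210 cells were treated for 48 h with analogue at two concentrations. Cells were washed twice in cold RPMI-1640 and extracted with 0.6 N HClO4. Putrescine, spermidine and spermine were quantified by HPLC of dansyl derivatives and given as percent of untreated controls. Runs were in triplicate with untreated controls.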

Data set [2] has as its system L1210. Briefly: Growth inhibitory activity against L1210 cells (48h). In kind it is functional, cell-based. As to conditions: Mus musculus, L1210, 48 h. The method, boiled down: (§2)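 Murine L1210 leukemia cells were kept in log growth in RPMI-1640 with 10% fetal calf serum or NuSerum, HEPES-MOPS buffer and 1 mM aminoguanidine. IC50 is the concentration giving 50% of untreated control growth, as the mean of at least two experiments.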

Data set [3] concerns the target Spermidine/spermine N(1)-acetyltransferase (SAT) (Mus musculus) (UniProt Q6P8J2+P48026). Kind of data set: Effect on Spermidine/Spermine-Acetyltransferase (SSAT ) at 10 uM at 48 hour in L1210 cells. In kind it is functional, cell-based. The method, boiled down: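 L1210 cells were exposed to 10 μM triamine for 48 h. SSAT activity was taken as [14C]N1-acetylspermidine formed from spermidine and [14C]acetyl-CoA, given as percent of untreated control. DENSPM-treated cells served as positive control. Values are the mean of at least three experiments.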

The test system of data set [4] is L1210. Briefly: Percentage of spermidine after 48 hr of exposure to the compound (2 uM ) in L1210 cells. In kind it is functional, Mus musculus. The method, boiled down:
as §1

The target of data set [5] is T1, S-adenosylmethionine decarboxylase proenzyme 1 (Mus musculus) (UniProt P0DMN7).
T1 sequence (whole entry): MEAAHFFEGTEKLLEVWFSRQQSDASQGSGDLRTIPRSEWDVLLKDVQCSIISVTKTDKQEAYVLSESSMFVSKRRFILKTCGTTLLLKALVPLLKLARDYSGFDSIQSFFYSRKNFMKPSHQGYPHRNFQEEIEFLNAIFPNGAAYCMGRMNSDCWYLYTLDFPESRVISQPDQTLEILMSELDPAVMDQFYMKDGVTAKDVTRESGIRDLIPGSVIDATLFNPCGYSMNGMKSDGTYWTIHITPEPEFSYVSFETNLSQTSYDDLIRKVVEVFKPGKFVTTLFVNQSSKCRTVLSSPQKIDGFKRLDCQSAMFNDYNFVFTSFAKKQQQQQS
Briefly: Effect on S-Adenosyl-methionine decarboxylase (AdoMetDC) tested at 1 uM at 6 hour in L1210 cells. In kind it is functional, cell-based. The method, boiled down: (§3)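 L1210 cells were exposed to 1 μM analogue, for 4 h (ODC) or 6 h (AdoMetDC). Activity was measured as 14CO2 released from [14C]carboxyl-labelled L-ornithine (ODC) or S-adenosyl-L-methionine (AdoMetDC) and given as percent of untreated control. Each run included DEHSPM-treated positive controls. Values are the mean of at least three experiments.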

In data set [6] the test system is L1210. Briefly: Percentage of putrescine after 48 hr exposure to the compound (2 uM ) in L1210 cells. It is filed as functional, Mus musculus. The method, boiled down: as §1
The test system of data set [7] is L1210. Briefly: Percentage of putrescine after 48 hr exposure to the compound (10 uM ) in L1210 cells. It is filed as functional, Mus musculus. The method, boiled down: as §1
In data set [8] the test system is L1210. Kind of data set: Intracellular levels in L1210 cells following 500 uM exposure. In kind it is functional, Mus musculus. The method, boiled down:
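L1210 cells were grown 48 h in medium containing 500 μM analogue. Cellular contents were analysed by HPLC of dansyl derivatives and given as pmol/10^6 cells, as parent drug and metabolites with the % of total drug in the cell.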

Data set [9] can be described thus: Effect on ornithine decarboxylase (ODC) tested at 1 uM at 4 hour in L1210 cells. It is filed as functional, Mus musculus. The method, boiled down: as §3
A short description of data set [10]: Binding affinity values for polyamine transporter was determined.
For data set [11], the system named is L1210. Kind of data set: Growth inhibitory activity against L1210 cells (96h). It is filed as functional, cell-based. As to conditions: Mus musculus, L1210, 96 h. The method, boiled down:
as §2

In data set [12] the test system is L1210. Kind of data set: Percentage of putrescine after 48 hr exposure to the compound (3(0.3)uM ) in L1210 cells. It is filed as functional, Mus musculus. The method, boiled down:
as §1

A short description of data set [13]: The chronic lethal dose administered as intraperitoneal injection. It is filed as ADME. As to conditions: mouse, ip. The method, boiled down:
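Female CD-1 mice, 10–12 weeks old. Analogue given as hydrochloride salt by ip injection three times daily for 6 days (18 doses). Appetite, weight and appearance monitored daily, and lethality scored 10 days after the final dose.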

In data set [14] the test system is L1210. Briefly: Percentage of spermidine after 48 hr of exposure to the compound (3(0.3)uM ) in L1210 cells. It is filed as functional, Mus musculus. The method, boiled down:
as §1

Data set [15] relates to L1210. Kind of data set: Percentage of spermine after 48 hr exposure to the compound (15(1.5)uM ) in L1210 cells. In kind it is functional, Mus musculus. The method, boiled down:
as §1

In data set [16] the test system is L1210. Kind of data set: Percentage of putrescine after 48 hr exposure to the compound (15(1.5)uM ) in L1210 cells. It is filed as functional, Mus musculus. The method, boiled down: as §1
In data set [17] the test system is L1210. Briefly: Percentage of spermidine after 48 hr of exposure to the compound (15(1.5)uM ) in L1210 cells. It is filed as functional, Mus musculus. The method, boiled down:
as §1

Data set [18] deals with L1210. Briefly: Percentage of spermine after 48 hr exposure to the compound (3(0.3)uM ) in L1210 cells. It is filed as functional, Mus musculus. The method, boiled down: as §1
Data set [19] concerns L1210. Kind of data set: Percentage of spermidine after 48 hr of exposure to the compound (100(30)uM ) in L1210 cells. It is filed as functional, Mus musculus. The method, boiled down: as §1
Data set [20] deals with L1210. Kind of data set: Percentage of spermine after 48 hr exposure to the compound (500(150)uM ) in L1210 cells. It is filed as functional, Mus musculus. The method, boiled down: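 Log-phase murine L1210 leukemia cells (RPMI-1640, 10% fetal calf serum or NuSerum, HEPES-MOPS buffer, 1 mM aminoguanidine) exposed 48 h to analogue at two concentrations. Cells washed twice in cold RPMI-1640 and extracted with 0.6 N HClO4. Spermine in extracts quantified by HPLC of DANSYL derivatives and expressed as percent of untreated controls. Triplicate flasks per condition.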

Data set [21] has as its system L1210. Kind of data set: Percentage of spermidine after 48 hr of exposure to the compound (500(150)uM ) in L1210 cells. It is filed as functional, Mus musculus. The method, boiled down:
as §1

Data set [22] relates to L1210. Kind of data set: Percentage of putrescine after 48 hr exposure to the compound (500(150)uM ) in L1210 cells. In kind it is functional, Mus musculus. The method, boiled down:
as §1

Data set [23] has as its system L1210. Briefly: Percentage of spermine after 48 hr exposure to the compound (100(30)uM ) in L1210 cells. It is filed as functional, Mus musculus. The method, boiled down:
as §1

For data set [24], the system named is L1210. Briefly: Percentage of putrescine after 48 hr exposure to the compound (100(30)uM ) in L1210 cells. In kind it is functional, Mus musculus. The method, boiled down: as §1

Molecules are shown by their SMILES.

Sequence of Spermidine/spermine N(1)-acetyltransferase (SAT) (Mus musculus) (P48026 whole entry, looked up): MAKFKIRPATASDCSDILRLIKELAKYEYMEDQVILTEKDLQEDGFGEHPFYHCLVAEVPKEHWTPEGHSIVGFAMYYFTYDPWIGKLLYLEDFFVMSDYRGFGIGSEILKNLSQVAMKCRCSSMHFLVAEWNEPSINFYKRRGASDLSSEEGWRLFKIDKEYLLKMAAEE
Sequence of Spermidine/spermine N(1)-acetyltransferase (SAT) (Mus musculus) (Q6P8J2 whole entry, looked up): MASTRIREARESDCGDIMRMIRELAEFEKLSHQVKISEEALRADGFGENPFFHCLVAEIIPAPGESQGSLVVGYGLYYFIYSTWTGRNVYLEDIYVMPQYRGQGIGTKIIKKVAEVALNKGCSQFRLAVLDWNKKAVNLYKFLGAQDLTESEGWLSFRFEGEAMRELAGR

One may read the IC50 as the concentration at which inhibition is half-maximal. The low end stands for inhibition by little substance, the high end for a need for much substance. Usually Ki stands for the equilibrium dissociation constant of an inhibitor or competing ligand from its target. A high value points to a looser hold on the target. For `CNCCCCCNCCCCNC`, the Polyamine is on record as 18% in data set [1], 33% in [4], 0% in [6] and 0% in [7]. Also, the figures for the half-maximal inhibitory concentration (IC50) in [2] and in data set [11] were 2 µM and 0.12 µM, respectively. Further, the SSAT in data set [3] amounted to 130%. This compound also showed an AdoMetDC in data set [5] of 71%. In [8], the “Picoequivalents of amine/10e6 cells” value came out at 20810. Further, the ODC in data set [9] is listed as 56%. The Ki in [10] was found to be 21 µM.
The LD50 is the dose expected to kill half of the subjects tested. Higher therefore signals lower toxicity. For the compound `CCNCCCCCNCCCCNCC`, the Polyamine in [12] is 0%; in [14], 47%; in data set [15], 98%; in [16] it was 0%; in [17] it was 18%; in data set [18], 99%. In data set [13], this compound came in with an LD50 of 375 mg/kg/day. The 50% inhibitory concentration (IC50) in data set [2] worked out at 4.5 µM; in [11], 0.2 µM. The SSAT in [3] worked out at 120%. The same compound had an AdoMetDC in data set [5] of 70%. For the same compound, the “Picoequivalents of amine/10e6 cells” value in [8] was determined as 14590. In data set [9], this compound showed an ODC of 100%. Besides, the affinity in data set [10], expressed as Ki, was 64 µM.
For the compound `CCNCCCCNCCCNCC`, the Polyamine turned out to be 5% in data set [19]; 55% in data set [20]; 0% in [21]; 0% in data set [22]; 74% in data set [23]; 0% in data set [24]. The compound also had an LD50 in [13] of 426 mg/kg/day. Moreover, the results for the IC50 in [2] and in data set [11] were 100 µM and 0.7 µM, respectively. For the same compound, in [3], the SSAT came out at 1380%. For the same compound, the AdoMetDC in data set [5] amounted to 68%. Moreover, in [8], the “Picoequivalents of amine/10e6 cells” value amounted to 14050. The same compound registered an ODC in data set [9] of 30%. The compound further registered a Ki in data set [10] of 19 µM.

Values taken from ChEMBL document CHEMBL1130028, “A comparison of structure-activity relationships between spermidine and spermine analogue antineoplastics” (J Med Chem, 1997).
